In the RNAGym collection of RNA variant scans (doi:10.1126/science.aae0568):
Variants at the floor of the assay were thinned out.

B1: tRNA (parent)
chain: GUUCCGUUGGCGUAAUGGUAACGCGUCUCCCUCCUAAGGAGAAGACUGCGGGUUCGAGUCCCGUACGGAACG

Variants of: B1
Experiment: yeast fitness relative to wild type (ratio to wild type); higher = fitter; tRNA-Arg(CCU), competitive growth, 37 C, YPD
Summary of the method: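 A pool of Saccharomyces cerevisiae strains, each with a tRNA-Arg(CCU) gene variant at the native genomic locus, was competed in YPD at 37°C for 24 hours across six parallel replicates. The variants had been chemically synthesised at a 3% per-site mutation rate over 69 sites, and gene amplicons before and after competition were read by 100-nucleotide paired-end sequencing. Darwinian fitness relative to wild type rested on changes in genotype frequencies. Genotypes required ≥ 100 starting reads, and estimates < 0.5 were set to 0.5.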
G9A A42C G58A gave a yeast fitness of 0.917. Work on U3C G63A yielded a yeast fitness of 0.909. G12A U13A A14G A21G C33U showed a yeast fitness of at most 0.5. Work on C27G C46A yielded a yeast fitness of 0.933. Work on C46U G50A G56C C62A C66U yielded a yeast fitness of 0.582. In the case of C5G G39A G52A A70G, the yeast fitness is reported as at most 0.5. C29U C31A G44A showed a yeast fitness of 0.885. Work on U35C A43U yielded a yeast fitness of 0.971. G9A A21G U32G G39C G52C showed a yeast fitness of at most 0.5. Work on A20C C49G G67A yielded a yeast fitness of 0.59. Variant A15U C29A C31G C60G has a yeast fitness of 0.618. In the case of C4G G6C G9A A20G C55A C61A, the yeast fitness is reported as 0.615. For U7A C27A G50C, the yeast fitness was at most 0.5. Work on G10A C55G yielded a yeast fitness of 0.605. With A37U A45U A65G the yeast fitness was at most 0.5. C22U C31A showed a yeast fitness of 0.762. C11A C55U G63A gave a yeast fitness of at most 0.5. With G38C C49G the yeast fitness was 0.743. In the case of U13G C22G C27A C61U, the yeast fitness is reported as at most 0.5. Work on U54C C55A yielded a yeast fitness of 0.635. A43U C62G gave a yeast fitness of 0.805. With G9A G12U A14U U53A the yeast fitness was 0.529. Work on U2C A42U yielded a yeast fitness of 0.937. Work on G9C C62U yielded a yeast fitness of 0.814. G10A C27A A36U A37U G48C showed a yeast fitness of at most 0.5. With C29U A45U A65C the yeast fitness was 0.544. A14C C24G G39A A43G showed a yeast fitness of at most 0.5. Variant C11U A15C C27A G39C G63U U64A has a yeast fitness of at most 0.5. With C4G G41A A45U the yeast fitness was 0.537. For C4A G17C G23C A45C C66U, the yeast fitness was at most 0.5. U26A U35C G68A showed a yeast fitness of 0.631. G39U A70C showed a yeast fitness of 0.811. C4U A15G G23A C34G gave a yeast fitness of at most 0.5. In the case of U53A C55A C62U G63A A65U, the yeast fitness is reported as at most 0.5. U7C A20G A37C C60G A65U A70C gave a yeast fitness of at most 0.5. G10A C24U G41A C49U U53A C66G gave a yeast fitness of at most 0.5. Variant U2A C24G A37C C66U has a yeast fitness of at most 0.5. For U3A C11G G12A C22U G39A A65G, the yeast fitness was at most 0.5. For C30U C34G G39A C49G C61U, the yeast fitness was at most 0.5. Work on A14U C49A A57G yielded a yeast fitness of 0.542. G9C U35A A43U showed a yeast fitness of at most 0.5. C27U U28G C29G showed a yeast fitness of at most 0.5. In the case of G12C C22U A43C G68C, the yeast fitness is reported as 0.556. C27G C30U U32C G51C gave a yeast fitness of 0.603. Variant C4U U35G A45U has a yeast fitness of 0.583. In the case of C4U C11A G67U, the yeast fitness is reported as at most 0.5. With U8C G12A G63A the yeast fitness was at most 0.5. C5A C11G C62G gave a yeast fitness of at most 0.5. Work on C27U C60G yielded a yeast fitness of 0.735. C4U A15C A43G G44A U47A C49G showed a yeast fitness of at most 0.5. For U13C G25C C61U, the yeast fitness was 1.14. Variant G12A G38A U54C has a yeast fitness of at most 0.5. For U3C G6C G38C C46A, the yeast fitness was at most 0.5. With C4U C22U G23A the yeast fitness was at most 0.5. G18C G44A C62G showed a yeast fitness of at most 0.5. In the case of U3C A14G C30U A45C C46G A69C, the yeast fitness is reported as at most 0.5. Work on G17A C31G C49G yielded a yeast fitness of at most 0.5. U3A A36G C62U showed a yeast fitness of 0.69. Work on A45G C60G yielded a yeast fitness of 0.821. C5A G39A gave a yeast fitness of 0.83. G18A G25C A70U showed a yeast fitness of 0.555. G23A C24U C61U gave a yeast fitness of 0.64. C11A C62A C66U gave a yeast fitness of 0.629. C29G C49G G51U A57G gave a yeast fitness of at most 0.5. With U2A G23A C29G C49U the yeast fitness was 0.575. Work on G50C C55G yielded a yeast fitness of 0.56. U2A G23C C31U showed a yeast fitness of at most 0.5. Variant U35A A65G has a yeast fitness of 0.751. G48A C49U A65G showed a yeast fitness of 0.743. With G6C G18A G58A the yeast fitness was at most 0.5. Work on C5A A65C G68A yielded a yeast fitness of 0.628. With A20C G41A the yeast fitness was 0.779. U35C G39A U53A gave a yeast fitness of 0.567. With C22G C34A C49A the yeast fitness was 0.818. A42U G50C U53A gave a yeast fitness of at most 0.5. Work on C29U G51A yielded a yeast fitness of 0.883. G6A A15C C27A C61G U64C A70U gave a yeast fitness of at most 0.5. With U7A G10A C30A A43C C66U the yeast fitness was 0.553. For G10C U28A, the yeast fitness was 0.59. U2A U28A C55G gave a yeast fitness of at most 0.5. Work on G12A C30U A40U C49A G56A A57U yielded a yeast fitness of at most 0.5. In the case of A14U U16G U19A G56A G67A, the yeast fitness is reported as at most 0.5. Variant C29U A43G U53G G63A has a yeast fitness of at most 0.5. With A14C C27G C46G A65G C66U the yeast fitness was at most 0.5. For A14U A43U C55G, the yeast fitness was 0.511. C4A A14C C60G C66U G68A showed a yeast fitness of 0.561. With C33U A70C the yeast fitness was 0.832. In the case of G10A A14G A36G, the yeast fitness is reported as at most 0.5. G25C U26A U35C showed a yeast fitness of at most 0.5. C4G C33U showed a yeast fitness of 0.708. Variant U2A A37U U53A C62U has a yeast fitness of at most 0.5. C29G C34U U59C showed a yeast fitness of 0.631. For C22G C29G G63A, the yeast fitness was at most 0.5. Work on G10C C46U yielded a yeast fitness of 0.611. A14C A42U C55G showed a yeast fitness of at most 0.5. For A20G C29G, the yeast fitness was 0.609. Variant G9C A14U A42G has a yeast fitness of at most 0.5. Work on C24A A36G C61U yielded a yeast fitness of at most 0.5. Work on C31G G41A G52C C60U C62G yielded a yeast fitness of 0.53. For G18A G51C, the yeast fitness was at most 0.5. For U3C C5U U26A G63A, the yeast fitness was at most 0.5. C4G U8C C24G U32G gave a yeast fitness of at most 0.5. Variant C33U A36C U54C has a yeast fitness of at most 0.5. In the case of U19C A20U C61G C66U A69U, the yeast fitness is reported as at most 0.5. In the case of G9A A37G A57U C66U, the yeast fitness is reported as at most 0.5. With C5U A21U A40U the yeast fitness was 0.57. In the case of G10A G38U G67U, the yeast fitness is reported as at most 0.5. In the case of C4G U7C C27A A69U, the yeast fitness is reported as 0.531. For U16G G48A, the yeast fitness was 0.903. C11U A36C showed a yeast fitness of 0.641. For U19C C24A G58A, the yeast fitness was at most 0.5. In the case of C24U C34G A40U G67A, the yeast fitness is reported as at most 0.5. G25A C31G C55G gave a yeast fitness of at most 0.5. In the case of C5A G39A G44A, the yeast fitness is reported as 0.62. With C22G A45U A65C the yeast fitness was 0.534. Work on U16A G58C yielded a yeast fitness of 0.963. Work on U7C C62U C66G yielded a yeast fitness of at most 0.5. In the case of C4G G12U A14C U16C C49U A65G, the yeast fitness is reported as at most 0.5. For G10A A21G C22U, the yeast fitness was 0.606. With C4A G23A C33G the yeast fitness was 0.655. C11U A21G C55G gave a yeast fitness of 0.566. In the case of C4G U8A G12A G58A, the yeast fitness is reported as at most 0.5. G18A A43C C66G showed a yeast fitness of 0.505. G9A U13C C27G U53A C60A A65G gave a yeast fitness of at most 0.5. U2C G48A C60U showed a yeast fitness of at most 0.5. In the case of C27A U35C, the yeast fitness is reported as 0.735. A15U C22U A43C C55U G58A gave a yeast fitness of at most 0.5. With G56U the yeast fitness was 0.85. G6C U16C G41C G51A C55U gave a yeast fitness of at most 0.5. Work on C4A C5U C24G yielded a yeast fitness of at most 0.5. With C5U U26C the yeast fitness was 0.862. G6A G9A C29U C46U G67C showed a yeast fitness of at most 0.5. For U28C U54G A70U, the yeast fitness was at most 0.5. Work on G6C U64A yielded a yeast fitness of 0.853. A15U G38C showed a yeast fitness of 0.699. Variant U2A U7G A42G A45U G52A U64C A69U has a yeast fitness of at most 0.5. Work on A15G C31U yielded a yeast fitness of 0.987. In the case of C30G G39C U59C G63C, the yeast fitness is reported as 0.558. Work on C5G U28C yielded a yeast fitness of 0.737. For C5U U16G A43G G67C, the yeast fitness was at most 0.5. Variant U28C A43C has a yeast fitness of 0.758. U19A C24U G38A U54C gave a yeast fitness of at most 0.5. C5A C31A C55A C61A G63A showed a yeast fitness of 0.671. For C11U C29U C55U, the yeast fitness was at most 0.5. In the case of U8C C27U C31A, the yeast fitness is reported as 0.56. With G17A U32C A40G the yeast fitness was 0.573. Work on A15C U16C A37C G50A U53A C61U yielded a yeast fitness of 0.58. C5G A20C C27G G67U showed a yeast fitness of at most 0.5. U3A G9A A14G C66U showed a yeast fitness of 0.575. C4U A40U A42U C46U gave a yeast fitness of at most 0.5. Work on U8C C11U yielded a yeast fitness of 1.02. In the case of C5U A15U G17C U26C, the yeast fitness is reported as at most 0.5. Variant U13C C31A C55A has a yeast fitness of 0.565. G17C G18C U19G C24G showed a yeast fitness of at most 0.5. For U3C G68U, the yeast fitness was 0.857. In the case of A65U C66A, the yeast fitness is reported as 0.751. For U32A C34A, the yeast fitness was 0.648. Work on G10A G17A C30G G67U yielded a yeast fitness of at most 0.5. For A14C G18A G48A C60G, the yeast fitness was 0.558. For A40G G51A C55U, the yeast fitness was 0.556. With A42C U59A the yeast fitness was 0.764. For C29U C34A, the yeast fitness was 0.761. U53A G68C showed a yeast fitness of 0.6. With C5U U47C G51A the yeast fitness was 0.548. With A15G A21G A42C C46A the yeast fitness was at most 0.5. C4G C24A C34A C66A gave a yeast fitness of at most 0.5. For U13A C27G A42U, the yeast fitness was 0.671.
